CR mimetic SO – reduction of superoxide in aged yeast, primary screen, HTS; S. cerevisiae aged cells, superoxide DHE fluorescence; active compounds read low; superoxide response (% of plate mean), % at 10 µM; 0.18% of 330,000 active; AID 2690, 2010;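 active means superoxide response under a set limit, about three screen SD below normal, cut at about 65% in these data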;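 further: yeast aged for seven days with compound at 30 °C before DHE staining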
NRP1-CendR mod – modulators of CendR peptide binding to NRP-1, primary screen, biochemical, fluorescence polarization, uHTS; FAM-RPARPAR peptide binding to NRP-1; inhibition, % at 25 µM; Neuropilin-1 (Homo sapiens), O14786; 0.85% of 360,000 active;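 active means inhibition or corrected inhibition above about 18%, plus a signal ratio from 0.5 to 1.5, limit read from the data, passing the limit was not always enough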
Target sequence (O14786 whole entry, looked up): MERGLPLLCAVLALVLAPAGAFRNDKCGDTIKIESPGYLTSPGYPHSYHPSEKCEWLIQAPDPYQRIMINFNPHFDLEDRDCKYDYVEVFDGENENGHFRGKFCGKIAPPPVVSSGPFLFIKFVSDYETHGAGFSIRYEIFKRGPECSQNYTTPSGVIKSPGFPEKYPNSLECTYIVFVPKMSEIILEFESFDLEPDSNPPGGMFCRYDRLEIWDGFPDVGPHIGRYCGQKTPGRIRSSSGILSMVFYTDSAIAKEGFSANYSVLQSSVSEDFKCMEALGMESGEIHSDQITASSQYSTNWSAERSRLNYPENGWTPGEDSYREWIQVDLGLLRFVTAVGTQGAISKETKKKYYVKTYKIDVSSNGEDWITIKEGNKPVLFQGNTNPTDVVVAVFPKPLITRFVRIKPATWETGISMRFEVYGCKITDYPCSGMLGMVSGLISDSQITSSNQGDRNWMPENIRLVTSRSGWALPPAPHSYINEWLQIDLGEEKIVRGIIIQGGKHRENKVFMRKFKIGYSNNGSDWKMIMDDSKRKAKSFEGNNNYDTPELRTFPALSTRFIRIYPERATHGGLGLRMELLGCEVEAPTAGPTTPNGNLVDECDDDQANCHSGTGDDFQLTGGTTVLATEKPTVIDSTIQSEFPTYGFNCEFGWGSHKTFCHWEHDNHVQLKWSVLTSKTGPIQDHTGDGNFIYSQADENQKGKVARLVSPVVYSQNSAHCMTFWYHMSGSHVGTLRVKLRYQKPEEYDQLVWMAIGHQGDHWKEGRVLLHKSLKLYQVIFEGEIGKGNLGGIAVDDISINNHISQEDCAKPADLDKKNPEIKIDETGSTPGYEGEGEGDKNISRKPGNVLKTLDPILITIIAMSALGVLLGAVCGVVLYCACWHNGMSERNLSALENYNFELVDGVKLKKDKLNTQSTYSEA
HIF act – HIF pathway transcriptional activators, primary screen, cell-based, U2OS HRE-luciferase, luminescence; AID 1910, 2009; activation, % at 7.5 µM (by protocol); U2OS HRE-luciferase reporter; normalized: DMSO 0%, desferrioxamine 100%; 0.32% of 300,000 active;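 active means mean activation of at least 10% of the iron chelator positive control signal, with at least half of replicates also reaching 10%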
T cruzi repl – inhibitors of intracellular T. cruzi growth, primary screen, luminescence, NIH3T3 host cells; T. cruzi beta-gal in NIH3T3, 90 h; inhibition, % (test concentration not listed); 1.4% of 300,000 active; AID 1885, 2009;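 active means mean inhibition across valid replicates above about 55%, limit read from the data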;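 further: signal also drops with host cell toxicity which is not excluded here; higher percent means less beta-gal luminescence so fewer parasites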
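assay system = mouse NIH/3T3 fibroblasts infected with β-gal-expressing T. cruzi Tulahuen C4 | input = 5,000 NIH/3T3 host cells per well | buffer or medium = DMEM plus 2% FBS | timing = 3 h host attachment, then at least 90 h co-culture | measured by = GalScreen luminescence, 60 min | evaluation = luminescence reflecting intracellular parasite burden, expressed as percent inhibition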
V-ATPase pH – regulators of yeast V-ATPase proton pumping, primary screen, pHLuorin cytosolic pH fluorescence. S. cerevisiae. response, % at 10 µM. 0.37% of 350,000 active; in the data active means response mostly above about 7.3%, no sharp cut-off; inactive means mostly below about 5.4%; further: actives read high
AI-2 QS modul – Vibrio harveyi AI-2 quorum sensing modulators, primary screen, JMH597 strain, luminescence/OD600 ratio; Vibrio harveyi JMH597 AI-2 luminescence/OD600 ratio, 9 h; active compounds read low; strain lacks LuxN and CqsS sensors; 0 = neutral-control median; activity change, % at 7.5 µM; 0.4% of 300,000 active; in the data active means activity change below about -75%, passing the limit was not always enough;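 further: luminescence divided by OD600 gain over 9 h not by final OD600 alone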
Superoxide pick – superoxide lowering in aged yeast cells, confirmation, cherry picked compounds; shares compounds with CR mimetic SO; S. cerevisiae aging, superoxide DHE fluorescence; active compounds read low; superoxide response (% of plate), % at 10 µM; 1% of 850 active; AID 434994, 2010;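 active means superoxide signal below 65% of the plate average of sample wells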;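 further: cells aged with compound for 7 days at 30 degrees C before staining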
DHE counter – DHE quenching or ROS scavenging interference in aged yeast, artefact control for yeast caloric restriction mimetic project, S. cerevisiae BY4741, flow cytometry. fluorescence response, % at 10 µM. DHE fluorescence; active compounds read low. 850 tested, under 10 active. shares compounds with CR mimetic SO. AID 435000, 2010;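 active means fluorescence response below 15%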;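 further: lower means stronger quenching of DHE signal or ROS scavenging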
Large screens that a line does not name were inactive (follow-up assays come after a bar, where shown). In the library only some 3% were active in any assay of this set; here they are far more common.

CC1CCN(CCC(=O)Nc2ccc3c(c2)OCCO3)CC1	CR mimetic SO 63 (no result: NRP1-CendR mod, V-ATPase pH) | Superoxide pick inactive | DHE counter inactive
COc1cc(NC(=O)CN2CCN(c3ccccn3)CC2)cc(OC)c1OC	none (no result: AI-2 QS modul) | Superoxide pick inactive | DHE counter inactive
CCOc1ccc(S(=O)(=O)N2CCCC2)cc1	none | Superoxide pick inactive | DHE counter inactive
N#Cc1ccc(Nc2ccccc2)c(N)c1	CR mimetic SO 61 | Superoxide pick inactive | DHE counter inactive
NNC(=O)CCn1c2ccccc2c2ccccc21	none | Superoxide pick inactive | DHE counter inactive
CCCOc1ccc(NC(=O)C2CC(=O)N3CCCN=C3S2)cc1 (centres undefined)	CR mimetic SO 65 | Superoxide pick inactive | DHE counter inactive
Clc1ccc(Nc2nc(-c3cccnc3)cs2)cc1	none
CC(C)OC(=O)n1c(=S)oc2ccccc21	none
CCN(C(=O)CSc1ncccc1C(=O)OC(C)C)c1cccc(C)c1	CR mimetic SO 63 | Superoxide pick inactive | DHE counter inactive
Cc1ccc(NC(=O)c2sc3nc(C)cc(C)c3c2N)cc1	CR mimetic SO 56 | Superoxide pick inactive | DHE counter inactive
Cc1ccc(NC(=S)NC(=O)C2CCCCC2)c(Br)c1	none (no result: HIF act, T cruzi repl, AI-2 QS modul)
Cc1cc(C(=O)COc2cccnc2[N+](=O)[O-])c(C)n1-c1ccccc1	CR mimetic SO 58 | Superoxide pick inactive | DHE counter inactive
CCc1c(C)nc2c(-c3ccccc3)c(-c3ccccc3)[nH]n2c1=O	none | Superoxide pick inactive | DHE counter inactive
Cc1cc(NS(=O)(=O)c2ccccc2)cc(Cl)c1O	none | Superoxide pick inactive | DHE counter inactive
CCS(=O)(=O)N1CCN(c2ccc(C(=O)N3CCOCC3)cc2[N+](=O)[O-])CC1	none
COc1ccc(N(CC(=O)NCc2cccs2)S(=O)(=O)c2cccnc2)cc1	none
CCOC1OC2C(CO)OC(n3cnc4c(N)ncnc43)C2O1 (centres undefined)	none
COc1ccc(-c2sc3cc4c(cc3c2C#CCO)OCO4)cc1	CR mimetic SO 63 (no result: HIF act, T cruzi repl, AI-2 QS modul) | Superoxide pick inactive | DHE counter inactive
CC(C)(C)c1ccc(S(=O)(=O)NC(=O)C2(C)CCN2C(=O)Cc2cc(F)ccc2F)cc1 (centres undefined)	none (no result: CR mimetic SO, HIF act, T cruzi repl, V-ATPase pH, AI-2 QS modul)
CCN(CC)S(=O)(=O)c1ccc(N2CCCC2)c(NC(=O)Cc2ccccc2)c1	CR mimetic SO 39.7 | Superoxide pick inactive | DHE counter inactive
O=C(CC(Cc1ccccc1)C(=O)O)Nc1ccccc1 (centres undefined)	CR mimetic SO 50 | Superoxide pick inactive | DHE counter inactive
CCc1nnc(NC(=O)CCC(=O)NC2CC2)s1	none
O=[N+]([O-])c1cc(-c2nnc(N3CCOCC3)c3ccccc23)ccc1N1CCOCC1	none
CCOC(=O)c1ccc2ncc(C(=O)OCC)c(NCCN3CCOCC3)c2c1	none
Cc1ccc(-c2nnc(Nc3ccc(OCC(N)=O)cc3)c3ccccc23)cc1S(N)(=O)=O	none | Superoxide pick inactive | DHE counter inactive
COc1ccc(NC(=O)CSc2nc(O)cc(=O)n2C)cc1	none
O=C(CN1CCN(c2ccccn2)CC1)Nc1ccccc1F	none
O=C(CN1CCN(c2ccccn2)CC1)Nc1cccc(Cl)c1Cl	none | Superoxide pick inactive | DHE counter inactive
C#Cc1cccc(-n2nnc(C(=O)OC)c2-c2ccccc2)c1	CR mimetic SO 52 | Superoxide pick inactive | DHE counter inactive
CC(C)(C)NC(=O)COC(=O)c1nsc(Cl)c1Cl	none
Cc1[nH][nH]c(=O)c1C(c1ccc(O)c(Br)c1)c1c(C)[nH][nH]c1=O	CR mimetic SO 56 | Superoxide pick inactive | DHE counter inactive
CCOc1cc(C(=O)OCC(=O)Nc2ccc(SC(F)F)cc2)cc(OCC)c1OCC	CR mimetic SO 39 | Superoxide pick inactive | DHE counter inactive
COc1cc2c(cc1OC)CN(C(=O)CSc1nnc3scc(-c4ccccc4)n13)CC2	none
Cc1cc2nccc(-c3ccc(F)cc3)n2n1	none
Cc1ccc(CNC(=O)Cc2ccc(-n3c(=O)[nH]c4ccsc4c3=O)cc2)cc1	CR mimetic SO 56 | Superoxide pick inactive | DHE counter inactive
Cc1ccc(C(=O)NC(=S)Nc2ccc(CN3CCOCC3)cc2)cc1	none
O=C(CN1CCN(c2ccccn2)CC1)Nc1cc(F)ccc1F	none | Superoxide pick inactive | DHE counter inactive
CN1CCC(N(C)S(=O)(=O)c2ccc(NC(=O)COc3ccc(Br)cc3Cl)cc2)CC1	T cruzi repl inconclusive
CCCCN(C(=O)c1cccc(S(=O)(=O)N(CC)c2ccccc2)c1)c1c(N)n(CC(C)C)c(=O)[nH]c1=O	none (no result: CR mimetic SO, HIF act, T cruzi repl, AI-2 QS modul)
COC(=O)C(CCSC)NS(=O)(=O)c1ccc(Cl)cc1 (centres undefined)	none
CC(=O)c1ccc(NC(=S)NC(=O)/C=C/c2ccc(F)cc2)cc1	CR mimetic SO 48.6 | Superoxide pick inactive | DHE counter inactive
Cc1ccccc1-c1nc(CS(=O)(=O)CC(=O)NCCCN2CC(C)CC(C)C2)c(C)o1 (centres undefined)	CR mimetic SO 65 | Superoxide pick inactive | DHE counter inactive
COc1ccc(CCNC(=O)CNS(=O)(=O)c2ccc(N(C)C)c([N+](=O)[O-])c2)cc1OC	CR mimetic SO 65.3 | Superoxide pick inactive | DHE counter inactive
Cc1cccc(C)c1OCC(=O)NCc1ccccc1	CR mimetic SO 46 | Superoxide pick inactive | DHE counter inactive
O=C(COc1nncc2ccccc12)Nc1c(F)c(F)c(F)c(F)c1F	none
CS(=O)(=O)N(CC(=O)O)c1ccc(C23CC4CC(CC(C4)C2)C3)cc1	none
Cc1ccsc1CNS(=O)(=O)c1ccc(F)cc1	CR mimetic SO 60 | Superoxide pick inactive | DHE counter inactive
Cc1ccc(-c2nnc(Nc3ccc(O)cc3)c3ccccc23)cc1S(=O)(=O)NCCO	none | Superoxide pick inactive | DHE counter inactive
CN(C)c1ccc(NC(=O)c2cccc(C(=O)Nc3ccc(N(C)C)cc3)n2)cc1	CR mimetic SO 65 (no result: HIF act) | Superoxide pick inactive | DHE counter inactive

Assay outcomes from PubChem.
